The list is not random: actives were taken first. Their share in the collection is about 3.7%.
KCNK9 inh = blocks the human KCNK9 two-pore domain potassium channel | B-score at 10 µM | Q9NPC2 | AID 488922 | HEK293 KCNK9, FluxOR thallium flux fluorescence; active compounds read low | actives 1.2% (n = 310,000);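 active = ratio B-score over 3 SD below the library mean, with starting fluorescence within 5 SD of its mean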;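 also: negative B-score means less thallium flux so channel inhibition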
KCNK3 block = human KCNK3 channel inhibition, primary screen; O14649; CHO-KCNK3 thallium flux, FluxOR fluorescence; active compounds read low; B-score at 10 µM; actives 0.84% (n = 340,000);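 active = B-score under library mean minus 4 SD, starting fluorescence ratio at most library mean plus 5 SD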;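 also: more negative B-score means stronger inhibition of thallium flux through KCNK3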
hERG protect = hERG (human) protection from proarrhythmic block; actives 0.51% (n = 310,000); activation (rescue from dofetilide block), less the hit threshold, % at 10 µM; CHO-hERG, FluxOR thallium flux, dofetilide IC70 present;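 active = activation above the mean of controls blocked by dofetilide plus 5 SD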;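 also: thallium influx through hERG after potassium depolarization seen as dye fluorescence rise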
Kir21 inh = inhibitors of mouse Kir2.1 inward-rectifier potassium channel; actives 0.85% (n = 310,000); P35561; AID 1672; HEK293-Kir2.1, FluxOR thallium flux fluorescence; active compounds read low; B-score at 10 µM;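 active = fluorescence ratio B-score at or below minus 3 SD of library scores, with starting-brightness B-score within 2 SD, cut at about -4.2 in these data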;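 also: channel flux triggered by added potassium and thallium sulfate stimulus; B-score of peak minus minimum fluorescence over baseline after thallium stimulus; more negative B-score means stronger Kir2.1 block with less thallium influx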
KCNQ1 pot = potentiates or activates the human KCNQ1 potassium channel; P51787; CHO-K1 KCNQ1, thallium flux FluxOR fluorescence; active compounds read high; B-score at 10 µM; actives 0.35% (n = 310,000);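 active = fluorescence ratio B-score, a plate-corrected score, at least three library SD, with initial intensity B-score within 5 SD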
Target sequence (P51787 whole entry, looked up): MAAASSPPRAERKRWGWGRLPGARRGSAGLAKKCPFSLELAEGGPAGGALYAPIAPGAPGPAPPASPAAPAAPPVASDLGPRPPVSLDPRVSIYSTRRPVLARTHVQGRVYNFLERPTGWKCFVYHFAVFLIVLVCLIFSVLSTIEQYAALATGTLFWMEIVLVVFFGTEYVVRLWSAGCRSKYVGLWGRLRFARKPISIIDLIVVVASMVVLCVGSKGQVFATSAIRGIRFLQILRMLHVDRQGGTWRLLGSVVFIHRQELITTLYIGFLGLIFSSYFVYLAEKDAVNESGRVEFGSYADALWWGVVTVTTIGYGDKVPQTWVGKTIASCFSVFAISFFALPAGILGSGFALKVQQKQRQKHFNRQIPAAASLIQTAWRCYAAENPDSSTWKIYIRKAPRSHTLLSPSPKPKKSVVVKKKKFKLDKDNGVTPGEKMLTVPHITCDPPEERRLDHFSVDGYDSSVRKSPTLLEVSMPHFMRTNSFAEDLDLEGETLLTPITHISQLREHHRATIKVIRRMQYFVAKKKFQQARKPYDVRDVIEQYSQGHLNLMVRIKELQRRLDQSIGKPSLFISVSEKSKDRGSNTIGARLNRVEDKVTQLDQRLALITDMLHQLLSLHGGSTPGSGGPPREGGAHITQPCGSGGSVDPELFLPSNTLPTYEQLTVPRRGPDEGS
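Assay system: CHO-K1 cells stably expressing KCNQ1; Medium: assay buffer with matched DMSO; Also added: K+/Tl+ depolarizing stimulus; Dosing: single dose; Timing: dye 90 min, compound 20 min, room temperature; Measured by: kinetic FluxOR thallium fluorescence, 10-s 1-Hz baseline, 110-s post-stimulus read; Read-out: peak-minus-minimum fluorescence over initial fluorescence, negative-control normalized, B-scored.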
KCNQ1 block = human KCNQ1 channel inhibition | CHO-K1 KCNQ1, FluxOR thallium flux fluorescence; active compounds read high | B-score at 10 µM | actives 1.3% (n = 310,000) | AID 2642;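 active = compounds whose thallium flux B-score, printed positive for inhibition, exceeds three library SD while starting fluorescence stays within three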;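 also: channel opened by potassium depolarization with thallium stimulus after 20 min compound exposure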
KCNK9 block conf = confirmation of human KCNK9 potassium channel inhibitors; inhibition, % at 10 µM; shares compounds with KCNK9 inh; HEK293 KCNK9 cells, FluxOR thallium flux fluorescence; AID 492992; actives 43% (n = 4,900);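 active = thallium signal inhibited by more than 5 SD of the compound-free buffer control wells, on both duplicate plates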
Kir21 sel = tests whether KCNK9 modulators also affect mouse Kir2.1. shares compounds with KCNK9 inh. Kir2.1 cells, FluxOR thallium flux fluorescence. inhibition, % at 10 µM. actives 4% (n = 4,900). AID 492993;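 active = thallium signal drop more than 5 SD beyond the mean of the no-compound control wells, seen in both duplicate plates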;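 also: signal is fluorescence rise after thallium addition divided by baseline fluorescence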
KCNK9 uninduced = second counter-screen for KCNK9 modulators: effect in non-induced cells; shares compounds with KCNK9 inh; non-induced KCNK9-HEK293, FluxOR thallium flux; inhibition, % at 10 µM; actives 40% (n = 4,900); AID 492997;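 active = thallium signal drop beyond 5 SD of the untreated control mean, on both duplicate plates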
KCNK3 confirm = human KCNK3 channel inhibition, confirmation assay; actives 99% (n = 2,400); CHO-KCNK3 thallium flux, FluxOR fluorescence; 0% buffer, 100% carvedilol maximal block; AID 651638; shares compounds with KCNK3 block; ratio percent of control, % at 10 µM;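 active = ratio percent of control, averaged over triplicates, above buffer control mean plus 5 SD, cut at about 64% in these data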;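 also: ratio is the fluorescence rise from min to max over baseline after thallium stimulus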
KCNK3 noninduced = KCNK3 inhibitor counter-screen hit in non-induced cells. thallium flux ratio (lower = more inhibition) at 10 µM. actives 40% (n = 2,400). non-induced KCNK3 parental cells, FluxOR thallium flux; active compounds read low. shares compounds with KCNK3 block;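 active = thallium flux ratio, averaged over three wells, more than 5 SD below the buffer control mean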;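 also: host cells are CHO cells without KCNK3 induction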
A number is an active result; - = inactive; . = no result given.

SMILES	KCNK9 inh	KCNK3 block	hERG protect	Kir21 inh	KCNQ1 pot	KCNQ1 block	KCNK9 block conf	Kir21 sel	KCNK9 uninduced	KCNK3 confirm	KCNK3 noninduced
COc1ccccc1CNC(=O)c1csc(Cc2ccc(Cl)cc2)n1	-	-13.4	-	-	-	-	-	-	26.0%	122.3	0.136
Cc1cccc(Nc2nc(C)nc3c2oc2ccccc23)c1	-8.83	-9.01	-	-	-	-	29.5%	-	25.5%	116.3	-
CC(C)CCN(C(=S)Nc1cccc(C(F)(F)F)c1)C(C)c1ccccn1 (stereo not drawn)	-9.33	-14	-	-	-	-	63.5%	-	42.0%	130.3	0.129
Cc1ccc(Nc2nc(CSc3nnnn3-c3ccccc3)cs2)cc1	-11	-	-	-	-	-	47.0%	-	35.0%	100.0	-
CCCC(=O)c1c[nH]c(C(=O)N2CCOCC2)c1	-	-	-	-	-	-	.	.	.	.	.
Cc1nn(Cc2ccc(C(=O)Nc3ccc(C(=O)OC(C)C)cc3)o2)c(C)c1Cl	-10.3	-9.53	-	-	-	-	56.0%	-	-	107.3	-
O=C(COC(=O)/C=C/c1ccc([N+](=O)[O-])cc1)NC1CCCCC1	.	-	.	.	.	.	.	.	.	.	.
CCOC(=O)c1cc2ccc3ccccc3c2oc1=O	-	-	-	-	-	-	.	.	.	.	.
O=C(Cc1cccc(NC(=O)C2CCCN(C(=O)C3CCCC3)C2)c1)Nc1cccc(C(=O)N2CCOCC2)c1 (stereo not drawn)	.	-	.	.	.	.	.	.	.	.	.
CC(Oc1ccc(Cl)cc1)c1ccnn1S(=O)(=O)c1ccccc1 (stereo not drawn)	-10.8	-9.86	-	-	-	-	37.0%	51.5%	60.0%	99.7	0.143
CC(C)(C)c1cc(C(=O)NNc2cccc(Cl)c2)n(Cc2ccccc2)n1	-15	-11.9	-	-	-	10	64.5%	-	47.5%	123.0	-
CCCc1cc(C(=O)Cc2ccc(F)cc2)c(O)cc1O	-10.3	-8.79	-	-	-	-	60.5%	-	37.5%	107.7	-
O=C(OCc1nnc(-c2ccccc2)o1)C12CC3CC(CC(Br)(C3)C1)C2	-	-	-	-	-	-	-	-	-	.	.
COc1cc(CN(C2CC2)S(=O)(=O)c2ccccc2Br)cc(OC)c1	.	-	.	.	.	.	.	.	.	.	.
CCOc1ccccc1CNC(=O)c1ccc2nc(N3CCOCC3)sc2c1	-	-	-	-	-	-	.	.	.	.	.
CCCCC[C@H](O)/C=C/[C@H]1CCC(=O)[C@@H]1CCCCCCC(=O)N1CCCCC1CO (stereo partly drawn)	-11.6	-	-	-	-	-	60.0%	-	-	84.7	-
CCC(=O)Nc1cccc(C(=O)/C=C/c2cc(Br)ccc2OC)c1	-10.2	-9.3	-	-	-	-	37.5%	-	30.5%	138.0	-
CCc1cccc(NC2c3ccccc3C(=O)N2c2cccnc2)c1 (stereo not drawn)	-	-11	-	-	-	-	.	.	.	100	-
CC(C)(C)c1cc(NC(=O)COC(=O)c2nccnc2N)n(-c2ccccc2)n1	-8.62	-9.08	-	-	-	-	51.5%	-	31.5%	94.3	-
NC(=S)N/N=C\c1c(OCc2ccccc2Cl)ccc2ccccc12	-10.1	-9.5	-	-	-	-	46.0%	-	-	101.0	-
Cc1cc(NC(=O)COC(=O)C2=NN(c3ccccc3)C(=O)CC2)c([N+](=O)[O-])cc1C	.	-	.	.	.	.	.	.	.	.	.
CCN(CC)CCNC(=O)CCc1nnc2ccc(N3CCC(C)CC3)nn12	-	-	-	-	-	-	.	.	.	.	.
Cc1ccc([N+](=O)[O-])cc1-c1[nH]c(-c2ccc(O)c(O)c2)nc1-c1ccccc1	-9.01	-9.8	-	-	-	-	39.5%	-	-	111.3	-
COc1cc(/C=C2\C(=N)N3N=C(S(C)(=O)=O)SC3=NC2=O)ccc1OCCOc1ccc(C)cc1	-	-9.06	-	-	-	10	-	-	-	75.3	0.158
COc1ccc(C(=O)C(OC(=O)c2ccc(C)c(NC(C)=O)c2)c2ccccc2)cc1 (stereo not drawn)	-	-	-	-	-	-	.	.	.	.	.
SMILES	KCNK9 inh	KCNK3 block	hERG protect	Kir21 inh	KCNQ1 pot	KCNQ1 block	KCNK9 block conf	Kir21 sel	KCNK9 uninduced	KCNK3 confirm	KCNK3 noninduced
Cc1cc(C)c2oc(C(=O)NC3CCS(=O)(=O)C3)cc(=O)c2c1 (stereo not drawn)	-	-	-	-	-	-	.	.	.	.	.
O=C(COC(=O)CNC(=O)c1ccccc1)NCCCc1ccccc1	.	-	.	.	.	.	.	.	.	.	.
O=C1CCN(CCc2ccccc2)CCN1CCSc1ccc(Br)cc1	-	-	-	-	-	-	-	-	-	.	.
CCCCCc1ccc(-c2ccc(/C=C/C(N)=O)cc2)nc1	-	-	-	-	-	-	.	.	.	.	.
COc1ccc(Cn2nnnc2C(c2ccccn2)N2CCN(c3cc(Cl)ccc3C)CC2)cc1 (stereo not drawn)	-10.6	-9.52	-	-	-	-	43.5%	-	44.0%	101.0	-
Cc1ccc(C(=O)OCC(=O)NC2CCCCC2)cc1S(=O)(=O)N1CCCCC1	.	-	.	.	.	.	.	.	.	.	.
COc1cc(/C=C2\C(=N)N3N=C(S(C)(=O)=O)SC3=NC2=O)cc(OC)c1OCCOc1ccc(C)cc1	-	-12.1	-	-	-	-	-	-	-	99.0	0.136
CCn1cc(Cl)c(C(=O)Nc2cccc(C(F)(F)F)c2)n1	-8.46	-	-	-	-	-	42.5%	-	33.5%	108.3	-
O=C(NCc1ccccc1)c1onc(CSc2ccc(Cl)cc2)c1C(=O)NCC1CC1	-	-	-	-	-	-	-	-	-	.	.
CC(C)(C)c1cc(OC(=O)c2ccccc2F)ccc1O	-10.4	-	-	-	-	-	33.5%	-	39.0%	100.3	-
